Compound activity from PubChem.
T cruzi growth-1 = T. cruzi proliferation inhibition; T. cruzi beta-gal in NIH3T3, GalScreen luminescence, 90 h; inhibition, % at 8.34 µM; 77,000 tested, 5.9% active;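 active = mean inhibition above about 93%, with at least 55% of replicates each passing it, limit read from the data, passing the limit was not always enough; inconclusive = only one of those two conditions holds; inactive = neither condition holds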
IDH1 mut inh = blocks human IDH1 R132H reductase activity; O75874; diaphorase/resazurin fluorescence, 60 min; inhibition, % at 10 µM; 70,000 tested, 0.18% active; in the data active = inhibition above about 34%; inconclusive = no clear call, values can overlap the other calls; inactive = below about 11%;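 note: 0% = DMSO and 100% = no enzyme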
Pf Dd2 growth = inhibitors of Plasmodium falciparum Dd2 growth; P. falciparum Dd2 growth, SYBR Green, 72 h; stronger effect = lower value; activity change, % at 10 µM; 94,000 tested, 2.3% active; AID 1159554; in the data active = activity change below about -80%; inconclusive = no clear call, values can overlap the other calls
KDM4C inh = KDM4C (human) demethylase inhibition; Q9H3R0; GST-KDM4C 2-372, H3K9me3 peptide, LANCE TR-FRET; inhibition, % at 12.5 µM; 96,000 tested, 0.15% active;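 active = mean replicate inhibition above about 25%, with at least 55% of replicates also reaching it, limit read from the data, passing the limit was not always enough; inconclusive = only one of those two conditions met; inactive = neither condition met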
Target sequence (Q9H3R0 2-372 limits assumed): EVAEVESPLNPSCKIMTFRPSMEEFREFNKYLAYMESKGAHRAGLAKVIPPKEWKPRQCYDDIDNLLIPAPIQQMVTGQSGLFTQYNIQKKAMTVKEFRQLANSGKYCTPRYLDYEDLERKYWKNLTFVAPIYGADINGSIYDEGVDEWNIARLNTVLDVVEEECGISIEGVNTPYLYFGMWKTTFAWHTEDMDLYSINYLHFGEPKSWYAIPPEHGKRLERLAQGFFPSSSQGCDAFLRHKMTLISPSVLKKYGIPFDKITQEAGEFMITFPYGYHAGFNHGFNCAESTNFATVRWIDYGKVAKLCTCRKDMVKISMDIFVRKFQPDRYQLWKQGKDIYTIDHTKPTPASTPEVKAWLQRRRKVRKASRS
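Material: N-terminal GST-fused human GASC-1 (KDM4C) fragment, residues 2-372. Input: 10 nM enzyme. Incubation: enzyme reaction 30 min, then detection 60 min, both room temperature. Doses: one test concentration per compound. Read-out basis: inhibition from TR-FRET ratio decrease. Detection: LANCE TR-FRET, excitation 340 nm, emissions 618 and 671 nm.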
T cruzi growth-2 = inhibitors of T. cruzi proliferation | inhibition, % at 8.35 µM | shares compounds with T cruzi growth-1 | 5,600 tested, 72% active | T. cruzi beta-gal in NIH3T3, GalScreen luminescence, 90 h;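 active = mean replicate inhibition above about 95% and at least 55% of replicates individually reaching it, limit read from the data; inconclusive = only one of the two criteria is met; inactive = neither criterion is met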
T cruzi growth-3 = blocks T. cruzi growth in NIH3T3 host cells. 5,600 tested, 21% active. shares compounds with T cruzi growth-1. inhibition, % at 2.09 µM. T. cruzi beta-gal in NIH3T3, GalScreen luminescence, 90 h. AID 651740;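 active = mean inhibition above about 95%, with at least 55% of replicates also reaching it, limit read from the data; inconclusive = meets just one of the two conditions; inactive = meets neither condition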;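 note: plate controls were neutral control median for no effect and positive control median for full effect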
NIH3T3 tox = kills mouse NIH/3T3 fibroblasts | shares compounds with T cruzi growth-1 | AID 651742 | cytotoxicity (signal decrease), % at 8.35 µM | NIH/3T3 viability, CellTiter-Glo ATP luminescence, 90 h | 5,600 tested, 14% active;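 active = mean signal decrease across replicates above about 35% based on untreated-well scatter, with enough replicates individually passing, limit read from the data; inconclusive = no rule stated though some were filed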;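 note: 0% = median of neutral control wells and 100% = median of positive control wells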
NIH3T3 tox 2 = cytotoxicity in mouse NIH/3T3 fibroblasts. shares compounds with T cruzi growth-1. NIH/3T3 viability, CellTiter-Glo ATP luminescence, 90 h. inhibition, % at 24.9 µM. 5,600 tested, 56% active. AID 651744;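 active = mean loss of cell viability signal at or above a set limit, and enough replicates individually reaching it; inconclusive = meets only the mean limit or only the replicate share; inactive = meets neither condition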;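 note: 0% = median of neutral control wells and 100% = median of positive control wells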
An asterisk follows results filed as active; ? = inconclusive; nt = not tested or not shown. Most compounds without a hit are left out; they make up all but 5.8% or so of the library.

SMILES	T cruzi growth-1	IDH1 mut inh	Pf Dd2 growth	KDM4C inh	T cruzi growth-2	T cruzi growth-3	NIH3T3 tox	NIH3T3 tox 2
COc1ccccc1S(=O)(=O)N(C)C[C@H]1Oc2cc(/C=C/c3ccccc3)ccc2S(=O)(=O)N([C@@H](C)CO)C[C@@H]1C	128*	-1	-58	5	100*	101*	?	39*
N#C[C@H]1[C@@H](c2ccc(C#Cc3cccc(F)c3)cc2)[C@H](CO)N1C(=O)C1CC1	98*	nt	-22	-2	100*	100*	39*	95*
C[C@@H]1CN([C@H](C)CO)C(=O)c2cc(C#Cc3ccccc3F)cnc2O[C@H]1CN(C)S(=O)(=O)c1ccccc1F	114*	-6	-43	-1	110*	90	39*	?
O=C(C[C@@H]1C=C[C@@H](NC(=O)C2CC2)[C@@H](CO)O1)NC1CCC1	-6	0	12	5	nt	nt	nt	nt
O=C(c1ccccc1)N1C[C@H]2[C@@H](c3ccccc31)[C@@H](CO)N2Cc1ccccc1F	57	nt	6	0	nt	nt	nt	nt
COCC(=O)Nc1ccc2c(c1)[C@@H]1C[C@@H](CC(=O)NCc3ccc(-c4ccccc4)cc3)O[C@@H](CO)[C@@H]1O2	?	-1	-9	2	35	-43	37*	23
O=C(c1ccc2c(c1)OCO2)N1CCCCN2[C@@H](CO)[C@@H](c3ccc(-c4ccccc4)cc3)[C@@H]2C1	104*	nt	-11	0	100*	67	?	102*
CC=Cc1ccc2n(c1=O)C[C@@H]1[C@@H](CO)[C@H](C(=O)N(C)C)[C@H]2N1CC1CCCC1 (mixture of isomers)	nt	nt	11	4	nt	nt	nt	nt
C/C=C/c1ccc([C@@H]2[C@@H](CNC(=O)CC3CC3)N(C(=O)CC)[C@H]2CO)cc1	113*	nt	8	2	9	0	-16	20
CCOc1ccc(C(=O)NCc2nc(-c3ccccc3)no2)cc1	nt	1	nt	nt	nt	nt	nt	nt
C[C@H](CO)N1C[C@H](C)[C@@H](CN(C)Cc2ccc(C(F)(F)F)cc2)OCCCC[C@H](C)Oc2ccc(NC(=O)CCCN(C)C)cc2C1=O	2	nt	-77	2	nt	nt	nt	nt
COc1ccc(-c2ccc3n(c2=O)C[C@H]2[C@H](CO)[C@@H](C(=O)N(C)C)N(CC4CC4)[C@@H]32)cc1	103*	nt	-2	17	-33	13	1	7
CC(C)CC#Cc1ccc2c(c1)O[C@H](CN(C)C(=O)c1cccc(F)c1)[C@H](C)CN([C@@H](C)CO)S2(=O)=O	120*	0	-64	0	104*	106*	24	104*
COCC#Cc1ccc([C@H]2[C@@H](CO)N3CCCCN(S(=O)(=O)c4ccc(OC)cc4)C[C@@H]23)cc1	?	nt	-46	0	100*	42	34	34*
CN(C)CC(=O)Nc1ccc2c(c1)[C@@H]1C[C@@H](CC(=O)NCc3ccccc3)O[C@H](CO)[C@@H]1O2	21	0	9	0	nt	nt	nt	nt
C[C@@H]1CN([C@H](C)CO)C(=O)c2cc(NC(=O)Nc3cccc4ccccc34)ccc2O[C@H]1CN(C)Cc1ccc(-c2ccccc2)cc1	112*	-1	8	1	103*	91	9	-1
C[C@@H]1CN([C@H](C)CO)C(=O)Cc2cc(NC(=O)Cc3cn(C)c4ccccc34)ccc2O[C@H]1CN(C)Cc1ccc(Cl)c(Cl)c1	?	0	-55	-2	98*	86	18	43*
CNC[C@H]1OCCCC[C@H](C)Oc2ccc(NC(=O)Nc3ccc(OC)cc3)cc2C(=O)N([C@@H](C)CO)C[C@@H]1C	-3	nt	13	1	nt	nt	nt	nt
COc1ccc(NC(=O)N(C)C[C@@H]2Oc3ccc(NS(=O)(=O)c4ccc(F)cc4)cc3CC(=O)N([C@H](C)CO)C[C@@H]2C)cc1	35	nt	7	0	nt	nt	nt	nt
CNC[C@H]1Oc2ccc(NC(=O)Nc3cccc4ccccc34)cc2CC(=O)N([C@H](C)CO)C[C@H]1C	-32	-2	-5	-2	nt	nt	nt	nt
COCC#Cc1ccc([C@H]2[C@H]3CN(C(=O)CN(C)C)CCCCN3[C@H]2CO)cc1	21	nt	6	2	nt	nt	nt	nt
COc1ccc(S(=O)(=O)Nc2ccc3c(c2)C(=O)N([C@H](C)CO)C[C@H](C)[C@@H](CN(C)C(=O)NC(C)C)O3)cc1	-33	0	10	0	nt	nt	nt	nt
Cc1ccc(S(=O)(=O)Nc2cccc3c2O[C@@H](CN(C)Cc2ccccc2)[C@H](C)CN([C@@H](C)CO)C3=O)cc1	22	2	-21	0	nt	nt	nt	nt
C[C@@H]1CCCCO[C@@H](CN(C)C(=O)Nc2cccc3ccccc23)[C@@H](C)CN([C@@H](C)CO)C(=O)c2cc(NS(=O)(=O)c3ccc(Cl)cc3)ccc2O1	99*	nt	-77	0	103*	93	-3	4
Cc1ccccc1S(=O)(=O)N1CC[C@@H]2[C@H](CO)Nc3ccc(-c4ccccc4F)cc3[C@@H]21	110*	nt	-12	1	97*	77	8	106*
C[C@@H]1CCCCO[C@H](CN(C)C(=O)CCCN(C)C)[C@@H](C)CN([C@H](C)CO)C(=O)c2cc(NC(=O)c3ccccc3)ccc2O1	99*	3	8	2	23	-38	-11	9
O=C(c1ccccc1F)N1CC[C@H]2[C@H](CO)Nc3ccc(C#Cc4ccccc4)cc3[C@H]21	108*	nt	-39	-1	111*	81	20	?
C/C=C/c1ccc([C@H]2[C@@H](CNC(=O)CC3CC3)N(C(=O)CC)[C@H]2CO)cc1	103*	nt	1	0	52	12	6	12
C[C@H]1CN([C@@H](C)CO)S(=O)(=O)c2ccc(C#CC(C)(C)O)cc2O[C@H]1CN(C)Cc1ccccc1	77	nt	-32	nt	nt	nt	nt	nt
